Laboratory results: PMC3040456 (Current Chemical Genomics, 2010)
Read-outs that look alike come from different tables or passages of the source. Values belong to the compound of their own block, whether it stands above or below them.

Key:
GLA = conditions: cited from earlier work
[1] = biological target: T1, α-Galactosidase A from green coffee beans (Coffea arabica, UniProt Q42656); assay: GLA enzyme kinetics assay; type: biochemical
[2] = biological target: T2, GLA in human spleen homogenate (Homo sapiens, UniProt P06280); assay: qHTS with GLA in human spleen homogenate; type: biochemical; conditions: human spleen homogenate screen
T2 sequence (P06280 32-429): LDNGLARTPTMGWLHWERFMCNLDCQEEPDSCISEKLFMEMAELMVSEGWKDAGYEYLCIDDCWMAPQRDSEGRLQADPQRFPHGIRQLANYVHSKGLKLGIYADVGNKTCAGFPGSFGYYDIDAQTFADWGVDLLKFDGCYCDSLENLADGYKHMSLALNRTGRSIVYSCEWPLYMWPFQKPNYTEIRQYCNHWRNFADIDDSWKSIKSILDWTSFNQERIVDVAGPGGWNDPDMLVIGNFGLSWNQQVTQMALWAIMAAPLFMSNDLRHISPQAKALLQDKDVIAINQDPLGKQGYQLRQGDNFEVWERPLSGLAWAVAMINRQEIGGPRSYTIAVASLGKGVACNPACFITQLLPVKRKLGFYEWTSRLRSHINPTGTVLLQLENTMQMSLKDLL

rice α-glucosidase (GAA) = assay: α-glucosidase; type: biochemical; conditions: enzyme 8 nM, substrate 160 μM
In short: (§1)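 Enzyme (2 μl), then 23 nl test compound in DMSO, then 1 μl 4MU substrate; 30 min at 21 °C, NaOH/glycine stop (pH 11.6), fluorescence at ex 365/em 440 nm. Enzymes stored in 30% glycerol at -80°C. GC: clinical imiglucerase, 1.9 nM, 800 μM 4MU-β-Glc, citrate/phosphate pH 5.9. GAA: 8 nM, 160 μM 4MU-α-glc, same buffer titrated to pH 5.0.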

[3] = biological target: T3, human recombinant glucocerebrosidase (GC) (Homo sapiens, UniProt P04062, R534H); assay: glucocerebrosidase; type: biochemical
T3 sequence (P04062 40-536 R534H): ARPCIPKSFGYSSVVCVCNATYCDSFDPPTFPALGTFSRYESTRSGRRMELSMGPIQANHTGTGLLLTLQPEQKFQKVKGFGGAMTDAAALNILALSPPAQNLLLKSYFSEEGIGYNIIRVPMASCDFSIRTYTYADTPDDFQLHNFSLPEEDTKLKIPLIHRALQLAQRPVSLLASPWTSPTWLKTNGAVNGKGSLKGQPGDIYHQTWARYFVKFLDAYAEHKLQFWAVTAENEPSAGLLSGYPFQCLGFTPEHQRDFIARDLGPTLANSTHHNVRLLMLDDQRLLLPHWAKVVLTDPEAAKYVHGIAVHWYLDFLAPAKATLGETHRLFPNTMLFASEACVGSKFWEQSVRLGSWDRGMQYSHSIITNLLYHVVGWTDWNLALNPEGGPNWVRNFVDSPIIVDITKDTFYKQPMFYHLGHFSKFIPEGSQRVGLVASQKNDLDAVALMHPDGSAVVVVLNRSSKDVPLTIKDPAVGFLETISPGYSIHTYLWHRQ
In short: as §1

human recombinant GLA = biological target: T4, human recombinant GLA (Homo sapiens, UniProt P06280); assay: qHTS with human recombinant GLA; type: biochemical; conditions: human recombinant GLA screen
T4 sequence (P06280 32-429): T2 sequence (P06280 32-429)

[4] = biological target: T1, α-Galactosidase A from green coffee beans; assay: GLA enzyme assay with 4MU-α-Gala, purified enzyme from green coffee beans; type: biochemical; conditions: for selectivity for GLA over GC (words): GLA vs GC; for inhibitory activity against GLA in qHTS and confirmation: bioactive 6,160 compound set; for IC50: read-out: IC50 for GLA, coffee bean GLA 1 nM, 40 μM 4MU-α-Gala, pH 5.9
[5] = read-out: IC50 for GC, enzyme 1.9 nM, substrate 800 μM

T1 sequence (Q42656 16-378): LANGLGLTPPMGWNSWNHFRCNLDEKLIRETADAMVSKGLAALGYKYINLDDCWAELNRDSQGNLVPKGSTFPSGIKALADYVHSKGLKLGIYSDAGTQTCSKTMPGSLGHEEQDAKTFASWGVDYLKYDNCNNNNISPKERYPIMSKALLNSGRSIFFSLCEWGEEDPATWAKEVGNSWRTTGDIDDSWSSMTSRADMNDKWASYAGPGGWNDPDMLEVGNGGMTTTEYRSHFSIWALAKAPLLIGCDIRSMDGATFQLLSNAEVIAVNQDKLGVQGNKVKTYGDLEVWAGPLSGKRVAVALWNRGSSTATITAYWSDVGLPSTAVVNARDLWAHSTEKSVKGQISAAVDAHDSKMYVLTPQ

Structure (SMILES): OC[C@H]1NC[C@H](O)[C@@H](O)[C@H]1O [DGJ, 1-deoxygalactonojirimycin]
IC50 (GLA; read-out: reported IC50 value): 0.003 µM

Structure (SMILES): O=C([O-])c1ccccc1-c1c2cc(Br)c(=O)cc-2oc2[c]([Hg+])c([O-])c(Br)cc12.[Na+].[Na+].[OH-] [merbromin]
inhibition of GAA (rice α-glucosidase (GAA)): slightly inhibited GAA
IC50 [3, 5]: 0.63 µM
selectivity for GLA over GC (words) [4]: not selective for GLA
selectivity for GLA over GC (words) ([4]; listed as Merbromin): more potent against GC than GLA
inhibitory activity against GLA in qHTS and confirmation [4]: relatively high inhibitory activity
IC50 [4]: 1.38 µM

Structure (SMILES): CC(=O)[O][Hg][c]1ccccc1 [phenylmercuric acetate]
inhibition of GAA (rice α-glucosidase (GAA)): did not inhibit GAA
IC50 [3, 5]: 0.082 µM
selectivity for GLA over GC (words) [4]: not selective for GLA
selectivity for GLA over GC (words) ([4]; listed as Phenylmercuric acetate): significantly more potent against GC than GLA
inhibitory activity against GLA in qHTS and confirmation [4]: relatively high inhibitory activity
IC50 [4]: 7.42 µM

Structure (SMILES): C[C@H](CCC(=O)NCCS(=O)(=O)O)[C@H]1CC[C@H]2[C@@H]3[C@H](O)C[C@@H]4C[C@H](O)CC[C@]4(C)[C@H]3C[C@H](O)[C@]12C [sodium taurocholate]
effect on GLA activity ([4]; titration 0.15 to 40 mM): decreased the GLA activity

Now from value to compound, other results behind:

Km ([1]; pH 4.5): 102 µM
Vmax ([1]; pH 4.5): 2.76 pmol/min
Km ([1]; pH 5.9, 1 nM enzyme): 144 µM
Vmax ([1]; pH 5.9, 1 nM enzyme): 5.74 pmol/min
Structure (SMILES): Cc1cc(=O)oc2cc(O[C@H]3O[C@H](CO)[C@H](O)[C@H](O)[C@H]3O)ccc12 [4MU-α-Gala, 4-methylumbelliferyl-α-D-galactopyranoside]
Km (GLA; same substrate, pH 6.5): 239 µM

activity with the human enzyme [2]: not active
inhibition of GAA (rice α-glucosidase (GAA)): did not inhibit GAA
IC50 [3]: 122 µM
activity with the human enzyme (human recombinant GLA): not active
Ki [1]: 5.5 µM
type of inhibition ([1]; Lineweaver-burk plot): mixed type of inhibition
selectivity for GLA over GC (words) [4]: showed selectivity for GLA over GC
inhibitory activity against GLA in qHTS and confirmation [4]: relatively high inhibitory activity
Structure (SMILES): Cc1c(OCC(F)(F)F)ccnc1C[S+]([O-])c1nc2ccccc2[nH]1 (stereo not drawn) [lansoprazole]
